Tests used:
[1] = Displacement of [125I]CCL5 from HCMV US28 receptor; parameters: species or system Human betaherpesvirus 5
Summary of the method: (§1)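 Allosteric inhibition of chemokine binding to US28 was measured by ¹²⁵I-CCL5 radioligand binding. IC50 values (mean and interval) came from competition curves. Single-point data give percent inhibition of CCL5 binding at 10 µM compound. All runs were in triplicate and repeated at least three times.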

Human betaherpesvirus 5 [2] = test: Activity at HCMV US28 receptor assessed as receptor-mediated inositol phosphate response at 10 uM
Summary of the method: (§2)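 Compounds were tested against ligand-independent (constitutive) US28-driven inositol phosphate production, measured as InsP accumulation. EC50 values (mean and interval) came from dose–response curves. Single-point data give percent inhibition of constitutive signaling at 10 µM compound. All runs were in triplicate and repeated at least three times.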

[3] = Activity at HCMV US28 receptor assessed as receptor-mediated inositol phosphate response; parameters: species or system Human betaherpesvirus 5; summary of the method: as §2
Human betaherpesvirus 5 [4] = test: Displacement of [125I]CCL5 from HCMV US28 receptor at 10 uM; summary of the method: as §1

Structure (SMILES): CCN1CCN(C2=Nc3cc(Cl)ccc3Nc3ccccc32)CC1
- IC50 [1]: 3.8 µM
- Activity (Human betaherpesvirus 5 [2]): 16%

Structure (SMILES): CC(=O)Nc1ccc(CC2Cc3ccccc3C2N)cc1 (stereo not drawn)
- IC50 [1]: > 100 µM
- EC50 [3]: > 100 µM

Structure (SMILES): Clc1ccc(CC2Cc3ccccc3C2N2CCCCC2)c(Cl)c1 (stereo not drawn)
- IC50 [1]: 13.4 µM
- EC50 [3]: 2.6 µM

Structure (SMILES): c1ccc(CCN2C3CCC2CC(OC2c4ccccc4CCc4ccccc42)C3)cc1 (stereo not drawn)
- IC50 [1]: 11.9 µM
- EC50 [3]: 4.3 µM

Structure (SMILES): CC(C)N1C2CCC1CC(OC1c3ccccc3C=Cc3ccccc31)C2 (stereo not drawn)
- Activity (Human betaherpesvirus 5 [4]): 13%
- Activity (Human betaherpesvirus 5 [2]): 3%

Structure (SMILES): CCc1ccccc1C1(OCCN(C)Cc2cccc(C)c2)CCCCC1C (stereo not drawn)
- IC50 [1]: 12.9 µM
- Activity (Human betaherpesvirus 5 [2]): 10%

Structure (SMILES): CCCCCCCCN1C2CCC1CC(OC1c3ccccc3CCc3ccccc31)C2 (stereo not drawn)
- IC50 [1]: 5.6 µM
- EC50 [3]: 4.9 µM

Structure (SMILES): CCN1CCC[C@H]1CNC(=O)c1c(OC)ccc(I)c1O [IOLOPRIDE]
- IC50 [1]: 0.3 µM

Structure (SMILES): Cc1ccc(CC2Cc3ccccc3C2N)c(C)c1 (stereo not drawn)
- IC50 [1]: 17.7 µM
- EC50 [3]: 13.7 µM

Structure (SMILES): CC(Cc1ccccc1)NCC=C1c2ccccc2CCc2ccccc21 (stereo not drawn)
- IC50 [1]: 4.2 µM
- Activity (Human betaherpesvirus 5 [2]): 39%

Structure (SMILES): COc1ccc(CC2Cc3ccccc3C2N)c(OC)c1 (stereo not drawn)
- IC50 [1]: > 100 µM
- EC50 [3]: > 100 µM

Structure (SMILES): CC(Cc1ccc(Cl)cc1)NCCC1=C2C=CC=CC2Sc2ccccc21 (stereo not drawn)
- IC50 [1]: 2.6 µM
- Activity (Human betaherpesvirus 5 [2]): 21%

Structure (SMILES): CN1CCN(/C(=C/c2cccc(Cl)c2)c2ccccc2)CC1
- Activity (Human betaherpesvirus 5 [4]): 13%
- Activity (Human betaherpesvirus 5 [2]): 20%

Structure (SMILES): NC1c2ccccc2CCC1Cc1ccc(Cl)cc1Cl (stereo not drawn)
- IC50 [1]: 8.5 µM
- EC50 [3]: 12.6 µM

Structure (SMILES): CSc1ccc2c(c1)C(N1CCN(C)CC1)Cc1ccccc1S2 (stereo not drawn) [METITEPINE]
- IC50 [1]: 0.41 µM
- EC50 [3]: 7.6 µM

Structure (SMILES): N=C(N)NCCN1C2CCC1CC(OC1c3ccccc3CCc3ccccc31)C2 (stereo not drawn)
- Activity (Human betaherpesvirus 5 [4]): 34%
- Activity (Human betaherpesvirus 5 [2]): 0%

Structure (SMILES): OC1(c2ccc(Cl)cc2)CCN(CCCC(c2ccc(F)cc2)c2ccc(F)cc2)CC1
- IC50 [1]: 3 µM
- EC50 [3]: 5.2 µM

Structure (SMILES): CN1CCN(CCCN2Cc3ccccc3CCc3ccccc32)CC1
- IC50 [1]: 4.9 µM
- Activity (Human betaherpesvirus 5 [2]): 3%

Structure (SMILES): COc1ccc(CC2Cc3ccccc3C2N)cc1C (stereo not drawn)
- IC50 [1]: 59.7 µM
- EC50 [3]: 16.4 µM

Structure (SMILES): COc1ccccc1CC1Cc2ccccc2C1N (stereo not drawn)
- IC50 [1]: 37.3 µM
- EC50 [3]: 42.7 µM

Structure (SMILES): CC(Cc1ccccc1)NCCC1c2ccccc2CCc2ccccc21 (stereo not drawn)
- IC50 [1]: 3.7 µM
- EC50 [3]: 5.2 µM

Structure (SMILES): CN1CCN(C2=Nc3cc(Cl)ccc3Sc3ccccc32)CC1
- Activity (Human betaherpesvirus 5 [4]): 47%
- Activity (Human betaherpesvirus 5 [2]): 0%

Structure (SMILES): CC(Cc1ccccc1)NCC=C1c2ccccc2-c2ccccc21 (stereo not drawn)
- IC50 [1]: 7 µM
- Activity (Human betaherpesvirus 5 [2]): 42%

Structure (SMILES): CC(Cc1ccccc1)NCCC1c2ccccc2-c2ccccc21 (stereo not drawn)
- IC50 [1]: 5.2 µM
- EC50 [3]: 10.9 µM

Structure (SMILES): OC1(c2ccc(Cl)cc2)CCN(C2c3ccccc3CC2Cc2ccc(Cl)cc2Cl)CC1 (stereo not drawn)
- IC50 [1]: 11 µM
- EC50 [3]: 6 µM

Structure (SMILES): OC1(c2ccc(Cl)cc2)CCCN(CCCN2Cc3ccccc3CCc3ccccc32)C1 (stereo not drawn)
- IC50 [1]: 0.9 µM
- EC50 [3]: 3.9 µM

Structure (SMILES): NCC(OC(c1ccccc1)c1ccc(Cl)cc1Cl)c1ccccc1 (stereo not drawn)
- IC50 [1]: 9.2 µM
- EC50 [3]: 10.2 µM

Structure (SMILES): CN1CCN(CCC(=O)N2Cc3ccccc3CCc3ccccc32)CC1
- IC50 [1]: > 100 µM
- Activity (Human betaherpesvirus 5 [2]): 0%

Structure (SMILES): N/C(CCN1C2CCC1CC(OC1c3ccccc3CCc3ccccc31)C2)=N\O (stereo not drawn)
- Activity (Human betaherpesvirus 5 [4]): 0%
- Activity (Human betaherpesvirus 5 [2]): 0%

Structure (SMILES): NC1c2ccccc2CC1Cc1ccccc1 (stereo not drawn)
- IC50 [1]: 80.6 µM
- EC50 [3]: > 100 µM

Structure (SMILES): CN1CCN(C2=Nc3ccccc3Sc3ccc(Cl)cc32)CC1
- Activity (Human betaherpesvirus 5 [4]): 28%
- Activity (Human betaherpesvirus 5 [2]): 0%

Structure (SMILES): CC(Cc1cccc(C(F)(F)F)c1)NCC=C(c1ccc(F)cc1)c1ccc(F)cc1 (stereo not drawn)
- Activity (Human betaherpesvirus 5 [4]): 39%
- Activity (Human betaherpesvirus 5 [2]): 38%

Structure (SMILES): COc1ccc(CC2Cc3ccccc3C2N)cc1 (stereo not drawn)
- IC50 [1]: > 100 µM
- EC50 [3]: > 100 µM

Structure (SMILES): C=C[C@H]1CN2CC[C@@H]1C[C@H]2C(OC(=O)c1ccc(C)cc1)c1ccnc2ccccc12 (stereo partly drawn)
- IC50 [1]: 0.3 µM

Structure (SMILES): CCCN1C2CCC1CC(OC1c3ccccc3C=Cc3ccccc31)C2 (stereo not drawn)
- Activity (Human betaherpesvirus 5 [4]): 18%
- Activity (Human betaherpesvirus 5 [2]): 0%

Structure (SMILES): O=C(CCN1CCN(CCO)CC1)N1Cc2ccccc2CCc2ccccc21
- IC50 [1]: > 100 µM
- Activity (Human betaherpesvirus 5 [2]): 0%

Structure (SMILES): CSc1ccc2c(c1)C(OCCN1CCC(O)(c3ccc(Cl)cc3)CC1)Cc1ccccc1S2 (stereo not drawn)
- IC50 [1]: 12.4 µM
- EC50 [3]: 7.1 µM

Structure (SMILES): CN1CCN(C2=Nc3cc(Cl)ccc3Nc3ccccc32)CC1
- Activity (Human betaherpesvirus 5 [4]): 47%
- Activity (Human betaherpesvirus 5 [2]): 11%

Structure (SMILES): OC1(c2ccc(Cl)cc2)CCN(CCCN(Cc2ccccc2)c2ccc(Cl)cc2)CC1
- IC50 [1]: 1.8 µM
- EC50 [3]: 5 µM

Structure (SMILES): C1=Cc2ccccc2C(OC2CC3CCC(C2)N3C2CCCCC2)c2ccccc21 (stereo not drawn)
- IC50 [1]: 8.3 µM
- EC50 [3]: 5.8 µM

Structure (SMILES): CN1CCN(C2=Nc3cc(Cl)ccc3Oc3ccccc32)CC1
- Activity (Human betaherpesvirus 5 [4]): 19%
- Activity (Human betaherpesvirus 5 [2]): 22%

Structure (SMILES): N#CC(CCCN1CCC(O)(c2ccc(Cl)cc2)CC1)(c1ccccc1)c1ccccc1 [BERLEX COMPOUND]
- IC50 [1]: 4.9 µM
- EC50 [3]: 6.3 µM

Structure (SMILES): Clc1ccc(CC2Cc3ccccc3C2NCc2ccccc2)c(Cl)c1 (stereo not drawn)
- IC50 [1]: > 100 µM
- EC50 [3]: > 100 µM

Structure (SMILES): NCC1(c2ccc(Cl)cc2)CCN(CCCN2Cc3ccccc3CCc3ccccc32)CC1
- IC50 [1]: 1.6 µM
- EC50 [3]: 7.6 µM

Structure (SMILES): CCN1C2CCC1CC(OC1c3ccccc3CCc3ccccc31)C2 (stereo not drawn)
- Activity (Human betaherpesvirus 5 [4]): 7%
- Activity (Human betaherpesvirus 5 [2]): 0%

Structure (SMILES): CCCCN1CCN(C2=Nc3cc(Cl)ccc3Nc3ccccc32)CC1
- IC50 [1]: 4.7 µM
- Activity (Human betaherpesvirus 5 [2]): 19%

Structure (SMILES): Clc1ccc(C2=CCN(C3c4ccccc4CC3Cc3ccc(Cl)cc3Cl)CC2)cc1 (stereo not drawn)
- IC50 [1]: > 100 µM
- EC50 [3]: > 100 µM

Structure (SMILES): Clc1ccc(CC2Cc3ccccc3C2N2CCN(c3ccccc3)CC2)c(Cl)c1 (stereo not drawn)
- IC50 [1]: > 100 µM
- EC50 [3]: > 100 µM

Structure (SMILES): CC(Cc1cccc(C(F)(F)F)c1)NCCc1c2ccccc2nc2ccccc12 (stereo not drawn)
- IC50 [1]: 5.5 µM
- Activity (Human betaherpesvirus 5 [2]): 34%

Structure (SMILES): OCCCCN1CCN(/C(=C/c2cccc(Cl)c2)c2ccccc2)CC1
- Activity (Human betaherpesvirus 5 [4]): 13%
- Activity (Human betaherpesvirus 5 [2]): 0%

Structure (SMILES): OCCN1CCN(CCCN2Cc3ccccc3CCc3ccccc32)CC1
- IC50 [1]: 1.6 µM

Structure (SMILES): NC1c2ccccc2CCCC1Cc1ccc(Cl)cc1Cl (stereo not drawn)
- IC50 [1]: 11.8 µM
- Activity (Human betaherpesvirus 5 [2]): 26%

Structure (SMILES): OC1(c2ccc(Cl)cc2)CCN(CCCN(Cc2ccccc2)c2ccccc2)CC1
- IC50 [1]: 4.1 µM
- EC50 [3]: 3 µM

Structure (SMILES): NC1c2ccccc2CC1Cc1ccc(Cl)cc1Cl (stereo not drawn)
- IC50 [1]: 9.5 µM
- EC50 [3]: 11.1 µM

Structure (SMILES): CN1CCN(C2Cc3ccccc3Sc3ccc(Cl)cc32)CC1 (stereo not drawn) [CLOROTEPINE]
- IC50 [1]: 4.9 µM
- EC50 [3]: 12.1 µM

Structure (SMILES): NC(CCc1ccc(Cl)c(Cl)c1)c1ccc(Cl)c(Cl)c1 (stereo not drawn)
- IC50 [1]: 7.5 µM
- EC50 [3]: 11.7 µM

Structure (SMILES): OC1(c2ccc(Cl)cc2)CCN(CCCN2Cc3ccccc3CCc3ccccc32)CC1
- IC50 [1]: 0.7 µM
- EC50 [3]: 4.7 µM

Structure (SMILES): CCN1CCN(C2=Nc3cc(Cl)ccc3Oc3ccccc32)CC1
- Activity (Human betaherpesvirus 5 [4]): 38%
- Activity (Human betaherpesvirus 5 [2]): 0%

Structure (SMILES): OC1(c2ccc(Cl)cc2)CCN(CCCN(Cc2ccc(Cl)cc2)c2ccccc2)CC1
- IC50 [1]: 5.7 µM
- EC50 [3]: 5.5 µM

Structure (SMILES): CC(C)(C)c1ccc(C(OC(CN)c2ccccc2)c2ccccc2)cc1 (stereo not drawn)
- IC50 [1]: 8.2 µM
- EC50 [3]: 8.4 µM

Structure (SMILES): OC1(c2ccc(Cl)cc2)CCN(CCOC(c2ccccc2)c2ccccc2)CC1
- IC50 [1]: 2.1 µM
- EC50 [3]: 3.5 µM

Structure (SMILES): NC(CCc1ccccc1)c1ccc(Cl)c(Cl)c1 (stereo not drawn)
- Activity (Human betaherpesvirus 5 [4]): 5%
- Activity (Human betaherpesvirus 5 [2]): 34%

Structure (SMILES): OC1(c2ccc(Cl)cc2)CCN(CCOC(c2ccccc2)c2ccc(F)cc2)CC1 (stereo not drawn)
- IC50 [1]: 2.3 µM
- EC50 [3]: 4.6 µM

Structure (SMILES): CN1CCN(C2c3ccccc3CC2Cc2ccc(Cl)cc2Cl)CC1 (stereo not drawn)
- IC50 [1]: 8.1 µM
- EC50 [3]: 12.1 µM

Structure (SMILES): Clc1cccc(/C=C(\c2ccccc2)N2CCN(CCCCc3ccccc3)CC2)c1
- Activity (Human betaherpesvirus 5 [4]): 47%
- Activity (Human betaherpesvirus 5 [2]): 18%

Structure (SMILES): CN1[C@@H]2CC[C@H]1C[C@@H](OC1c3ccccc3CCc3ccccc31)C2
- Activity (Human betaherpesvirus 5 [4]): 15%
- Activity (Human betaherpesvirus 5 [2]): 0%

Structure (SMILES): c1ccc(CN2C3CCC2CC(OC2c4ccccc4CCc4ccccc42)C3)cc1 (stereo not drawn)
- IC50 [1]: 10.5 µM
- EC50 [3]: 8.8 µM

Structure (SMILES): CN1CCN(C2=Nc3ccccc3Oc3ccc(Cl)cc32)CC1
- Activity (Human betaherpesvirus 5 [4]): 13%
- Activity (Human betaherpesvirus 5 [2]): 0%
